MC4R antagonist – MC4R antagonists of cAMP signaling, primary screen, cell-based, TR-FRET, antagonist arm of biased-ligand search; MC4R-expressing cells, MTII-stimulated cAMP, LANCE TR-FRET; inhibition, % at 6.5 µM; 360,000 tested, 0.48% active;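 active means inhibition above its plate's cutoff, the mean of tested wells on that plate plus 3 SD, cut at about 29% in these data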
Target sequence (P32245 whole entry, looked up): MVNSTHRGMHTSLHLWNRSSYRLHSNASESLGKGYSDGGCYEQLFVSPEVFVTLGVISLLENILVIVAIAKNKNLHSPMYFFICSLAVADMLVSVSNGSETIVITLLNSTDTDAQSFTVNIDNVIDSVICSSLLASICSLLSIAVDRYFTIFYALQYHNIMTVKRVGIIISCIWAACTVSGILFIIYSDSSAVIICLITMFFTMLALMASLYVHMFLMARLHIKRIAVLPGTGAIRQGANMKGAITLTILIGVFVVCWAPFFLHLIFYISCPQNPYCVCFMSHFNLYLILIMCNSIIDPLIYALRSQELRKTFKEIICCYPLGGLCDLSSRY
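System: U2OS-MC4R stable cell line; Technique: Eu-cAMP/anti-cAMP TR-FRET, emission 671 nm; Repeats: single well per compound; Also added: Melanotan II; Dosing: one concentration, 6.5 µM nominal; Schedule: 30-min compound, 1-h challenge, 1-h detection, room temperature.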
GAA850 FXN act – FXN promoter activators, primary screen, cell-based, luciferase luminescence, HEK293 lucGAA850; activation, % at 6 µM; 360,000 tested, 0.56% active; HEK293 lucGAA850 FXN promoter luciferase reporter, 24 h; percent of 10 µM SAHA response; AID 540364, 2011;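 active means activation above the average of all compounds screened plus 3 SD, cutoff fixed separately per campaign, cut at about 7.5% in these data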
MC4R barr agon – MC4R agonists recruiting beta-arrestin, primary screen, cell-based, luminescence, agonist arm of biased-ligand search. Melanocortin receptor 4 (Homo sapiens), P32245. U2OS MC4R beta-arrestin complementation; percent of melanotan II response, DMSO zero. activation, % at 8.9 µM. 360,000 tested, 0.98% active. AID 540308, 2011;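 active means activation above a per-plate cutoff, the mean activation of sample wells on that plate plus 3 SD, cut at about 8% in these data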
AHR activator – AHR activators, primary screen, cell-based, luminescence, luciferase reporter, human; Aryl hydrocarbon receptor (Homo sapiens), P35869; AHR-responsive luciferase reporter cells; activation, % at 5 µM; 320,000 tested, 2.5% active; AID 2796, 2010; in the data active means activation above about 47%
m5-HT2A agonist – mouse Htr2a agonists via beta-arrestin recruitment, primary screen, cell-based, luminescence | CHO-K1 mHTR2A beta-arrestin complementation; percent of 30 µM serotonin response | activation, % at 7.6 µM | 360,000 tested, 0.66% active | AID 624169, 2012;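 active means activation above a run cutoff, the mean activation of all tested compounds plus 3 SD, cut at about 14% in these data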
cAMP nonselect – nonselective cAMP signaling inhibitors, parental cells, counter-screen for MC4R biased antagonist project, cell-based, TR-FRET, U2OS, forskolin, triplicate | shares compounds with MC4R antagonist | AID 602193, 2012 | 1,600 tested, 26% active | inhibition, % at 6.5 µM | LANCE TR-FRET;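 active means mean inhibition over triplicates above the low-control well mean plus 3 SD, set per campaign, cut at about 13% in these data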;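 further: signal is single emission at 671 nm which falls as cellular cAMP rises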
MC4R cAMP antag – MC4R cAMP antagonists, retest, confirmation, cell-based, TR-FRET | shares compounds with MC4R antagonist | MC4R-expressing cells, MTII-stimulated cAMP | inhibition, % at 6.5 µM | 1,600 tested, 27% active | AID 602195, 2012; in the data active means inhibition above about 29%
Large screens that a line does not name were inactive (follow-up assays come after a bar, where shown). A selection: hits, their analogues and other compounds. The true share with any hit is near 4.7%.

CC(C)NC(=O)C1CCN(C(=O)c2cc3sccc3n2Cc2ccc(F)cc2)CC1	MC4R antagonist 32 | cAMP nonselect inactive | MC4R cAMP antag inactive
CC(=O)Nc1ccc(S(=O)(=O)Nc2cc(S(=O)(=O)N3CCCCC3)ccc2O)cc1	none (no result: AHR activator)
CCOC(=O)C1=CN(Cc2ccco2)S(=O)(=O)NC1c1ccc(C(F)(F)F)cc1 (stereo not given)	none (no result: AHR activator)
COC(=O)c1ccc(/C=C/C(=O)OCC(=O)Nc2sccc2C(N)=O)cc1	MC4R antagonist 36 | cAMP nonselect 15 | MC4R cAMP antag 29
O=C(CC1Sc2ccccc2NC1=O)NNc1ccc(F)cc1 (stereo not given)	none (no result: AHR activator)
C=C1CC2(OC1=O)c1ccccc1CCc1ccccc12	MC4R antagonist 32 (no result: AHR activator) | cAMP nonselect 39 | MC4R cAMP antag inactive
O=c1oc2cc(O)c(Cl)cc2c2ccccc12	MC4R antagonist 56 | cAMP nonselect 41 | MC4R cAMP antag 64
CCOc1ccccc1OCC(=O)OCc1csc(CC(=O)Nc2ccccc2C)n1	none
O=C(COC(=O)CC1CCCC1)Nc1ccc(Cl)cc1	none (no result: AHR activator)
O=S(=O)(/C(=C\c1ccc(C(F)(F)F)cc1)c1nc2ccccc2[nH]1)c1ccccc1	MC4R antagonist 33 (no result: AHR activator) | cAMP nonselect inactive | MC4R cAMP antag 35
CC(C)N1CCCC(C)(C(=O)Nc2nccc3ccccc23)C1 (stereo not given)	none (no result: AHR activator)
COc1ccc(C2NC(C(=O)O)Cc3c2[nH]c2ccccc32)cc1CN1CCN(c2ccc(F)cc2)CC1 (stereo not given)	MC4R antagonist 30 | cAMP nonselect inactive | MC4R cAMP antag inactive
Nc1nonc1C(=O)N/N=C/c1ccc(-c2ccc(Cl)c(C(=O)O)c2)o1	none
COc1ccc(-c2nc3ccccn3c2NCc2ccc3c(c2)OCO3)cc1	none
Cc1ccc(NC(=O)C2=C(c3ccccc3)S(=O)(=O)CCS2(=O)=O)cc1	MC4R antagonist 61 | cAMP nonselect 50 | MC4R cAMP antag 44
CCOC(=O)c1ccc2ncc(C(=O)OCC)c(Nc3ccc(N4CCOCC4)cc3)c2c1	MC4R antagonist 48 | cAMP nonselect inactive | MC4R cAMP antag 48
Cc1ccc(Nc2nc(N/N=C/c3c[nH]c4ccccc34)nc(N3CCOCC3)n2)cc1	MC4R antagonist 31, AHR activator 51 | cAMP nonselect inactive | MC4R cAMP antag inactive
O=C(Cc1ccc(Br)cc1)OCC(=O)N1CCOCC1	none
COc1cc(C(C)=NNC(=O)c2ccncc2)ccc1O	none (no result: AHR activator)
Cc1ccc(S(=O)(=O)N(C)CC(=O)OCC(=O)NC(=O)NC(C)C)cc1	MC4R antagonist 29 | cAMP nonselect inactive | MC4R cAMP antag inactive
CC(C)C1C(=O)N(Cc2cn(CCC3OCCCO3)nn2)CCS(=O)(=O)N1Cc1ccc(-c2ccc(Cl)nc2)cc1 (stereo not given)	none (no result: AHR activator)
O=C(Nc1ccccc1)N1CCc2c([nH]c3ccccc23)C1C(F)(F)F (stereo not given)	MC4R antagonist 35 | cAMP nonselect inactive | MC4R cAMP antag inactive
CC(=O)C[C@H]1SC[C@@H](C(C)C)N1S(=O)(=O)c1ccc(C)cc1	none (no result: MC4R antagonist, GAA850 FXN act, MC4R barr agon, AHR activator)
Cc1c2cnn(CC(=O)NCCN3CCOCC3)c(=O)c2c(C)n1Cc1ccccc1F	none (no result: AHR activator)
S=c1[nH]ncn2c1cc1oc3ccccc3c12	MC4R antagonist 34 | cAMP nonselect 22 | MC4R cAMP antag 41
CC(C)c1ccc(NC(=O)CSc2nc3ccsc3c(=O)n2CCC(=O)O)cc1	MC4R antagonist 35 | cAMP nonselect inactive | MC4R cAMP antag inactive
NS(=O)(=O)c1ccc(CCNS(=O)(=O)c2ccc(Cl)nc2)cc1	MC4R antagonist 35 | cAMP nonselect 19 | MC4R cAMP antag inactive
Cc1ccc2nc(N3C(=O)C(O)=C(C(=O)c4ccc(C)o4)C3c3cccc(O)c3)sc2c1 (stereo not given)	MC4R antagonist 31 | cAMP nonselect inactive | MC4R cAMP antag inactive
COc1ccc(Cc2noc(CN3CCN(Cc4cccc(Cl)c4)CC3)n2)cc1OC	MC4R antagonist 34 | cAMP nonselect 17 | MC4R cAMP antag inactive
CCOc1ccc(C(=O)CCC(=O)NCC(=O)OCc2ccccc2)cc1OCC	MC4R antagonist 32 | cAMP nonselect inactive | MC4R cAMP antag inactive
Cc1ccc(N2CC(C(=O)N3CCN(c4ccccn4)CC3)CC2=O)cc1 (stereo not given)	none (no result: AHR activator)
CSCCC(NC(=O)c1ccc([N+](=O)[O-])cc1Cl)C(=O)OC(C)C(=O)NCc1ccco1 (stereo not given)	MC4R antagonist 29 | cAMP nonselect inactive | MC4R cAMP antag inactive
CC(C)(C)OC(=O)NCCc1nnc(S(=O)(=O)Cc2ccc(Cl)cc2Cl)o1	MC4R antagonist 31 | cAMP nonselect inactive | MC4R cAMP antag 38
COCCNc1nc(Oc2ccc(NC(C)=O)cc2)c2sc(-c3ccccc3)cc2n1	MC4R antagonist 47 (no result: AHR activator) | cAMP nonselect inactive | MC4R cAMP antag inactive
CS(=O)(=O)N1CCN(c2ccccc2NC(=S)NC(=O)c2cccs2)CC1	MC4R antagonist 30 | cAMP nonselect inactive | MC4R cAMP antag inactive
O=C(CSc1nc(C2CC2)nc2ccccc12)N1CCc2ccccc21	none (no result: AHR activator)
O=C(CSc1nnc2ccc(-c3ccc(F)cc3)nn12)NCC1CCCO1 (stereo not given)	none
O=C(NC1CCCc2c1cnn2-c1ccccc1F)c1ccncc1 (stereo not given)	none (no result: AHR activator)
CCN(CC)S(=O)(=O)c1ccc(OC)c(NC(=O)COc2ccc3c(C)cc(=O)oc3c2)c1	MC4R antagonist 114 | cAMP nonselect 96 | MC4R cAMP antag 168
Cc1c(C(=O)NCCSCc2ccccc2)cccc1[N+](=O)[O-]	MC4R antagonist 35 | cAMP nonselect inactive | MC4R cAMP antag inactive
CCCCCCCNC(=O)CN1C(=O)CSc2ccc(S(=O)(=O)N3CCOCC3)cc21	none
COC(=O)[C@@]12C[C@@H](CC(=O)NCCC(C)C)C(=O)N(Cc3ccc4c(c3)OCO4)C1=CCC(C)(C)C2	none (no result: MC4R antagonist, GAA850 FXN act, MC4R barr agon, AHR activator)
O=C1[C@H]2[C@@H](c3ccc(C(F)(F)F)cc3)N[C@]3(CCCN(Cc4ccc(C(F)(F)F)cc4)C3=O)[C@H]2C(=O)N1Cc1ccccc1	none (no result: AHR activator)
COC(=O)[C@@]12C[C@@H](CC(=O)NCCCCc3ccccc3)C(=O)N(Cc3cccc4ccccc34)C1=CCC(C)(C)C2	none (no result: MC4R antagonist, GAA850 FXN act, MC4R barr agon, AHR activator)
Cc1ccc(C(=O)NC(C)C2CC3CCC2C3)c(C)c1 (stereo not given)	none
